In PMC4203516 (Autophagy, 2014):

Assays:
[1] = system: autophagic vacuoles in peripheral blood mononuclear cells (PBMC); assay: Autophagic vacuole; type: in vivo, human; conditions: 1 wk, 24 h or 4 h after first TEM infusion, data pooled
[2] = system: cutaneous melanoma metastases; assay: Autophagic vacuole accumulation in serial tumor biopsies by electron microscopy; type: in vivo, human; conditions: after 4 h of treatment with TEM, one melanoma patient
Procedure, shortened: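 Cutaneous melanoma metastases sampled serially by punch biopsy from patients on IV temsirolimus 25 mg weekly plus oral HCQ 1200 mg/d. Tumour was dissected on ice and fixed immediately in EM fixative (2% glutaraldehyde, as used for PBMC) before electron microscopy for autophagic vacuoles.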

[3] = system: advanced melanoma; conditions: temsirolimus alone, of 33 patients; cited from earlier work

CO[C@H]1C[C@@H]2CC[C@@H](C)[C@@](O)(O2)C(=O)C(=O)N2CCCC[C@H]2C(=O)O[C@H]([C@H](C)C[C@@H]2CC[C@@H](OC(=O)C(C)(CO)CO)[C@H](OC)C2)CC(=O)[C@H](C)/C=C(\C)[C@@H](O)[C@@H](OC)C(=O)[C@H](C)C[C@H](C)/C=C/C=C/C=C/1C [TEM, temsirolimus]
AV/cell in PBMC after TEM treatment alone [1]: no significant increase in AV
AV in tumor tissue compared with baseline [2]: no accumulation of AV
Patients with partial response [3]: 1
Patients with stable disease [3]: 0
